Results published in ChEMBL document CHEMBL4020768 (Bioorg Med Chem Lett, 2017).
pKi: −log10 of the molar value.

How the values were obtained:
[1] = biological target: Sigma non-opioid intracellular receptor 1 (Homo sapiens, UniProt Q99720); assay: Displacement of (+)-[3H]-pentazocine from recombinant human sigma 1 receptor expressed in baculovirus infected Sf9 insect cell membranes after 90 mins by scintillation counting method
In short: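 Human σ1 cloned in pFastBac, baculovirus-expressed in Sf9 cells (infected at 4 x 10⁶ cells/mL, 27 °C, harvested 48 h); washed membranes, 2.5 µg protein per reaction in 50 mM Tris pH 8.0 with 10 nM [³H](+)-pentazocine and 8 competitor concentrations 10 pM–100 µM; 90 min at 37 °C; filtration on PEI-soaked glass fiber filters; scintillation counting; two or three independent experiments in triplicate.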

[2] = biological target: T1, Sigma intracellular receptor 2 (Rattus norvegicus, UniProt Q5U3Y7); assay: Displacement of (+)-[3H]-ditolylguanidine from recombinant rat sigma 2 receptor expressed in rat PC12 cell membranes after 90 mins in presence of sigma 1 receptor blocker (+)-SKF-10047 by scintillation counting method
T1 sequence (Q5U3Y7 whole entry): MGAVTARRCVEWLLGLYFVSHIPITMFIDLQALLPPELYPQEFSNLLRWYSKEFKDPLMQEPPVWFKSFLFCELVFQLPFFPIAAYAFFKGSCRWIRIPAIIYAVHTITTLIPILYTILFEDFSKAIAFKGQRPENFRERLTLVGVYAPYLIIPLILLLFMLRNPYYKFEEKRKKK
In short: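 PC-12 cell membranes (12-30 µg protein per reaction) in 50 mM Tris pH 8.0 with 30 nM [³H]DTG plus 1.8 µM (+)-SKF-10,047 to block σ1 sites; competitor at graded concentrations; 90 min at 37 °C; filtration through 0.3% PEI-soaked glass fiber filters; scintillation counting; two or three independent experiments in triplicate.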

[3] = Selectivity ratio of Ki for recombinant rat sigma 2 receptor to Ki for recombinant human sigma 1 receptor

Sigma non-opioid intracellular receptor 1, sequence (Q99720 whole entry): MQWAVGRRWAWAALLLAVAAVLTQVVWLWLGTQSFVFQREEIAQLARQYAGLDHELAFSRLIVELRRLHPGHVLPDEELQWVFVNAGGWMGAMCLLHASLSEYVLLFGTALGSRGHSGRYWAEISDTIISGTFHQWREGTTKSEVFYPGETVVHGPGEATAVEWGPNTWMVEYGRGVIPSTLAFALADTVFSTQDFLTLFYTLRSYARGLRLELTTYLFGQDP

SMILES	pKi [1]	pKi [2]	Ratio Ki [3]
c1ccc(CCCN2CCOCC2)cc1	6.15	5.69	3
CC(C)(C)c1ccc(CCCN2CCOCC2)cc1	8.59	6.03	360
CC1CN(CCCc2ccc(C(C)(C)C)cc2)CC(C)O1 (mixture of isomers)	8.08	7.11	9
CC1CCN(CCCc2ccc(C(C)(C)C)cc2)CC1	8.27	7.86	3
CC(C)(C)c1ccc(CCCN2CCCCC2)cc1	8.82	7.50	21
C[C@@H]1CN(CCCc2ccc(C(C)(C)C)cc2)C[C@@H](C)O1 (relative stereo)	8.64	7.18	29
CC(Cc1ccc(C(C)(C)C)cc1)CN1C[C@@H](C)O[C@@H](C)C1 (some centres undefined) [FENPROPIMORPH]		6.07	
